Screening results from PubChem.
Calb FLC: affects C. albicans growth with fluconazole; growth inhibition, % (test concentration not listed); AID 1979; C. albicans CaCi-2 (fluconazole-resistant clinical isolate) + fluconazole, Alamar Blue growth, 48 h; hit rate 0.57% among 300,000;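 active = growth inhibition above about 58% in most replicates, limit read from the data, passing the limit was not always enough; inconclusive = exactly half the replicates above a set limit; inactive = most replicates below a set limit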;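 also: all wells also contain fluconazole at 8 µg/ml as a sub-toxic cotreatment; 0% = median of DMSO wells and 100% = median of geldanamycin control wells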
ARFGAP1 inh: inhibits rat ARF GTPase activating protein 1 | Q62848 | Arfgap1-stimulated ARF1 GTP hydrolysis, GDP FP detection | inhibition, % at 16.5 µM | hit rate 0.26% among 360,000 | AID 651572;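 active = inhibition above a per-plate limit, mean inhibition of low control wells plus 3 SD, cut at about 25% in these data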;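 also: 0% = DMSO wells with enzyme and 100% = wells lacking Arfgap1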
Target sequence (Q62848 1-136 limits assumed): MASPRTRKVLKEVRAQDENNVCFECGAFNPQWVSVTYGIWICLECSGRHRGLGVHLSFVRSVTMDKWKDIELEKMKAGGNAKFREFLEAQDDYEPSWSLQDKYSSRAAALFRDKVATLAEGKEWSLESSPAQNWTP
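Replicates: Single well per compound | Assay system: Truncated rat Arfgap1 GAP domain | Control set: No-Arfgap1 wells (100%) versus DMSO full-reaction wells (0%) | Times: Enzyme reaction 120 min at 25 °C after 20 min preincubation | Reagent: Human ARF1(Δ1-17)-GTP substrate | Measured by: Tracer-displacement fluorescence polarization with EDTA stop, 620/688 nm | Measure: Percent inhibition of Arfgap1-stimulated GTP hydrolysis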
ASAP1 GAP inh: inhibitors of human ASAP1 ArfGAP activity. hit rate 0.19% among 360,000. ASAP1-stimulated ARF1 GTP hydrolysis, GDP FP detection. AID 624377. Q9ULH1. inhibition, % at 16.5 µM; in the data active = inhibition above about 25%;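 also: 0% = vehicle with enzyme and substrate and 100% = no enzyme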
Target sequence (Q9ULH1 325-724 limits assumed): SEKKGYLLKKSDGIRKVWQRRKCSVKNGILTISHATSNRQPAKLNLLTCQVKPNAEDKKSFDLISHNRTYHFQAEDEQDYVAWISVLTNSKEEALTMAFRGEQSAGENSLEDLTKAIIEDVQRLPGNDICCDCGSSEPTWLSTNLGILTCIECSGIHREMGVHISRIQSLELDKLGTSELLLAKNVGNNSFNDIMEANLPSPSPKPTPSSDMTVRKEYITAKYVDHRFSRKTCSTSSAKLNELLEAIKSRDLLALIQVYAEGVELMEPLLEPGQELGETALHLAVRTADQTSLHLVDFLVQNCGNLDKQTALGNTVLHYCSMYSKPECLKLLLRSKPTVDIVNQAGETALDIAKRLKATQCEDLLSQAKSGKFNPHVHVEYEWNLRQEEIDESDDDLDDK
SKKanGAS inh: blocks kanamycin growth of S. pyogenes SKKanGAS strain. BacTiter-Glo, 6 h. inhibition, % at 7.5 µM. hit rate 1.3% among 300,000;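 active = mean replicate score, as percent of positive control median, at least 50; inconclusive = mean below 50 but one replicate at or above 50; inactive = mean and every replicate below 50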;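 also: strain carries kanamycin resistance gene driven by streptokinase promoter and grows in 40 µg/ml kanamycin; loss of luminescence reflects streptokinase promoter inhibition or plain growth inhibition; 0% = median of DMSO wells and 100% = positive control at its reference dose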
sPLA2-III inh: Blocks human group III sPLA2 activity; QFRET BODIPY PC-A2 liposome hydrolysis, fluorescence; inhibition, % at 12.2 µM; hit rate 0.56% among 370,000; Q9NZ20;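 active = inhibition above mean plus 3 SD of compounds lying within the high and low control bounds, cut at about 19% in these data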;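 also: 0% = median of test compound wells and 100% = no enzyme DMSO wells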
An asterisk follows results filed as active; u = inconclusive; x = no result shown. Only some compounds are listed: those with a hit (about 2.3% of all), similar ones and a draw of the others.

SMILES | Calb FLC | ARFGAP1 inh | ASAP1 GAP inh | SKKanGAS inh | sPLA2-III inh
Nc1c(C(=O)O)ccc2c1C(=O)c1ccccc1C2=O | 16 | -2 | -5 | 10 | -1
CC(Sc1nc2cc([N+](=O)[O-])ccc2n1-c1cccc(C(F)(F)F)c1)C(=O)NC(N)=O (centres undefined) | -9 | 8 | -6 | 51* | 9
CN(C)CCCNC(=S)/N=c1\sccn1Cc1ccccc1Cl | 8 | -8 | -8 | -3 | 8
Cc1cccc(N=C2NN=C(c3c(C)[nH]c4ccccc34)CS2)c1 | 0 | 19 | 8 | 98* | -2
COC(=O)C1=C(C)N(C)C(=NCc2cccc(C(F)(F)F)c2)NC1c1ccccc1C(F)(F)F (centres undefined) | x | 1 | 1 | x | -13
CCOc1cccc(C2C(C(=O)c3ccc(C)o3)=C(O)C(=O)N2Cc2ccccc2)c1 (centres undefined) | 14 | -4 | -5 | 32 | -3
CCCCN(CC)CCNC(=O)c1cc2c(-c3ccc(Cl)cc3)nn(C)c2s1 | -5 | 13 | 18 | -2 | 6
O=C(NCCc1c[nH]c2ccccc12)OCc1cn(Cc2cc(F)ccc2F)nn1 | x | x | x | x | -79
FC(F)(F)c1ccccc1/C=N/n1c(C2CCCCC2)n[nH]c1=S | 27 | 16 | 3 | 56* | -12
Cc1ccccc1-c1cc2nc(-c3ccc([N+](=O)[O-])cc3)cc(=O)n2[nH]1 | 0 | -7 | -2 | u | -4
COc1ccccc1OCCCn1c(C)c(C#N)c2ccccc21 | 8 | -9 | -21 | 62* | -25
O=C(Nc1ccc(N2C(=O)CC3(CCCCC3)C2=O)c(Cl)c1)c1ccccn1 | x | x | x | x | 4
O=C(CSc1nnc(-c2ccco2)n1-c1ccc(Cl)cc1)Nc1ccccc1-c1ccccc1 | x | x | x | x | -11
COc1cc2c(C(=O)N3CCN(c4ccccc4C)CC3)c(C)oc2cc1Br | 8 | 10 | 12 | 51* | 1
CCOc1ccc(/C(O)=C2/C(=O)C(=O)N(c3ccccn3)C2c2ccc(Cl)cc2)c(C)c1 (centres undefined) | 20 | 5 | -3 | 64* | -13
O=[N+]([O-])c1ccc(Cn2ccc3ccc(-c4ccc5ccn(Cc6ccccc6)c5c4)cc32)cc1 | x | x | x | x | 9
Cc1cccc(Oc2nc(-c3ccccn3)nc3ccccc23)c1 | -4 | -11 | 7 | 98* | 4
O=[N+]([O-])c1ccc(C=NNC(=S)Nc2ccc(F)cc2)cc1 | x | 10 | 6 | x | 9
O=C(O)c1ccc(CN2C(=O)CSC2=S)cc1 | 98* | 13 | 12 | 2 | -37
CCN(CC)S(=O)(=O)c1ccc(N/N=C(\C)c2ccc(OC)cc2O)nc1 | 91* | 11 | 11 | 82* | -20
CCc1ccc2nc(N3C(=O)C(O)=C(C(=O)c4ccco4)C3c3cccs3)sc2c1 (centres undefined) | 61 | x | x | 88* | x
COC(=O)[C@]12C[C@H](CC(=O)N3CCN(C(=O)c4ccco4)CC3)C(=O)N(Cc3ccc(Cl)cc3Cl)C1=C[C@H](COCc1ccccc1)O[C@@H]2C | x | x | x | x | -22
Cc1ccc(C(=O)NC(=O)OCCn2c(C)cnc2[N+](=O)[O-])cc1 | 88* | 0 | 5 | 15 | 1
COc1ccc(-c2cc(N)n(S(=O)(=O)c3c(F)c(F)c(F)c(F)c3F)n2)cc1OC | 76* | -6 | 10 | 29 | -11
Nc1nc2c(-c3ccc([N+](=O)[O-])cc3)nnn2c2ccccc12 | x | -3 | 13 | x | 3
SMILES | Calb FLC | ARFGAP1 inh | ASAP1 GAP inh | SKKanGAS inh | sPLA2-III inh
O=C(c1cc(-c2cccs2)nc2ccccc12)N1CCN(c2ccccc2O)CC1 | 22 | 3 | 15 | 68* | -16
O=c1c2c(nc3c(-c4ccc(Cl)cc4)c[nH]n13)CCC2 | -3 | -2 | -7 | 66* | 6
CC1(C)CC(n2c(NCCO)nc3c(c2=O)C2(CCCC2)Cc2ccccc2-3)CCO1 (centres undefined) | -8 | -9 | -5 | 4 | -27
O=C(c1ccc2c(c1)OCO2)N1CCC2(CC1)Oc1ccc(F)cc1C(=O)C21CC(c2ccccc2)=NO1 (centres undefined) | 77* | -9 | 16 | 16 | -4
Cc1ccc(S(=O)(=O)NCCCc2ccc3c(c2)[C@]2(CCC[C@@H](OCc4ccccc4)[C@@H]2NC(=O)CCc2ccccc2)C(=O)N3Cc2ccccc2)cc1 | x | x | x | x | -2
CCOc1ccc(-c2csc(N3CCC(C(N)=O)CC3)n2)cc1 | x | x | x | x | 8
O=C(CSc1nc2ccccc2n1Cc1ccccc1)NN=C/C=C/c1ccccc1 | x | x | x | x | -9
CCc1nnc(NC(=O)c2ccc(S(=O)(=O)N(CC(C)C)CC(C)C)cc2)o1 | x | 14 | -4 | x | 7
COc1cc(C)c(C(=O)CC(=O)c2c(C)cc(OC)cc2C)c(C)c1 | -2 | 6 | 3 | 96* | -6
O=c1cc(-c2ccc(Cl)cc2)oc(=O)[nH]1 | -2 | -1 | -5 | 8 | -3
CC/C(=C/c1ccccc1)c1cccc2[nH]c3c(OC)cccc3c12 | 5 | 13 | 7 | 99* | -3
Oc1cccc2ccc(Nc3ccccn3)nc12 | 103* | 14 | 2 | 39 | -3
Cc1nn2c(NCc3ccccn3)cc(C(C)C)nc2c1-c1ccccc1 | 5 | 6 | 5 | 101* | 12
COc1ccccc1CNC(=O)C[C@H]1CC[C@H]2[C@H](COc3ccc(NS(=O)(=O)c4ccc(C)cc4)cc3C(=O)N2C)O1 | x | x | x | x | -5
CC(/C=C/c1ccco1)=N/NC(=O)CNc1ccccc1C | -27 | -10 | 12 | -4 | -1
COc1cc(C(=O)N/N=C(\Cc2ncc[nH]2)c2ccccc2)cc(OC)c1OC | -22 | 6 | 1 | x | -3
COC(=O)C1=C(C)N(Cc2cccc(C(F)(F)F)c2)C(=NCc2ccc3c(c2)OCO3)NC1c1cccc(F)c1 (centres undefined) | x | 5 | 4 | x | -4
O=c1c2ccccc2nc(-c2ccc(Cl)cc2Cl)n1O | 84* | -16 | 8 | 13 | 2
CCCc1nnc(NC(=O)c2c(O)c3cccc4c3n(c2=O)CCC4)s1 | 0 | x | x | 87* | x
COC(=O)[C@]12C[C@H](CC(=O)N3CCN(C(=O)c4ccco4)CC3)C(=O)N(CCc3ccc(OC)c(OC)c3)C1=C[C@H](C1CCCC1)O[C@@H]2C | x | x | x | x | 4
CC1(C(=O)NCCCNc2ncc(C(F)(F)F)cc2Cl)C=CC2(CCCCC2)N1C(=O)c1ccccc1 (centres undefined) | 6 | x | x | 5 | x
CC(=O)OCC1=C(C(=O)O)N2C(=O)C(NC(=O)c3ccc(F)cc3)C2SC1 (centres undefined) | 4 | 0 | -5 | 90* | -1
O=C(OCC#CCSc1nnc(-c2cccc3ccccc23)o1)c1cccc(C(F)(F)F)c1 | x | x | x | x | 3
S=c1[nH]nc(-c2cc(-c3ccccc3)n[nH]2)n1N=Cc1cccc(OCc2ccccc2)c1 | x | x | x | x | 3
Cc1ccccc1NC(=O)N(C)[C@H]1C[C@H]2c3[nH]c4c(-c5ccccc5)cccc4c3CCN2C(=O)[C@H]1[C@H](C)O | x | 2 | -10 | x | -23
O=C(N/N=C/c1c[nH]c2ccccc12)c1cc(-c2ccc3ccccc3c2)n[nH]1 | 7 | 16 | 6 | 95* | -2
